{
  "source": "ChEMBL document CHEMBL1667822",
  "about": "“Selective antagonists of mouse trace amine-associated receptor 1 (mTAAR1): discovery of EPPTB (RO5212773)” (Bioorg Med Chem Lett, 2011)",
  "key": {"[1]": {"molecular_target": "5-hydroxytryptamine receptor 6 (Homo sapiens) (UniProt P50406)", "experiment": "Displacement of [3H]LSD from human recombinant 5HT6 receptor expressed in CHO cells", "assay_type": "cell-based", "details": "concentration not given here"}, "[2]": {"molecular_target": "Nociceptin receptor (Homo sapiens) (UniProt P41146)", "experiment": "Displacement of [3H]nociceptin from human recombinant ORL1 receptor expressed in H recombinant HEK293 cells", "assay_type": "cell-based", "details": "concentration not given here"}, "[3]": {"molecular_target": "Type-1 angiotensin II receptor (Homo sapiens) (UniProt P30556)", "experiment": "Displacement of [125I][Sar1,Ile8]-AT II from human recombinant AT1 receptor expressed in HEK293 cells", "assay_type": "cell-based", "details": "concentration not given here"}, "[4]": {"experiment": "Ratio of drug level in brain to plasma in mouse at 2.5 mg/kg, iv", "assay_type": "ADME, organism-based", "set-up": "dose 2.5 mg/kg, route intravenous", "details": "read-out: BPR", "summary_of_the_method": "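Single-dose pharmacokinetics in mice with parenteral dosing, either 2.5 mg/kg iv or 5 mg/kg ip. Drug levels were measured in plasma, with brain exposure taken as the brain/plasma concentration ratio.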"}, "[5]": {"experiment": "Bioavailability in mouse at 5 mg/kg, ip", "assay_type": "ADME, organism-based", "details": "in vivo", "summary_of_the_method": "(§1)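 Single-dose pharmacokinetics in mice comparing parenteral routes: intravenous at 2.5 mg/kg and intraperitoneal at 5 mg/kg. Plasma concentrations were followed over time. Bioavailability was derived for the ip route, and Cmax was taken from the ip plasma profile.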"}, "[6]": {"molecular_target": "Adenosine receptor A2a (Homo sapiens) (UniProt P29274)", "sequence (P29274 whole entry)": "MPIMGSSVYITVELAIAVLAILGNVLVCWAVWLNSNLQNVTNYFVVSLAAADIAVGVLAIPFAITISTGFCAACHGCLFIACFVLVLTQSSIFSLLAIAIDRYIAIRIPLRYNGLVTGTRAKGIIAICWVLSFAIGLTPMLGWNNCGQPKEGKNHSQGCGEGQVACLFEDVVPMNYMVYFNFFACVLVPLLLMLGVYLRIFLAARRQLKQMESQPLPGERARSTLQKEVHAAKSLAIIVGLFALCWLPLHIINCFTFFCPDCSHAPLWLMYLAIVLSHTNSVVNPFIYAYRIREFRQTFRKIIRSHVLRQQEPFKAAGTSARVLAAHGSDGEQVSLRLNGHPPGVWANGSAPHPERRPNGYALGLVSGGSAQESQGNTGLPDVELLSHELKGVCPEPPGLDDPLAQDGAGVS", "experiment": "Displacement of [3H]CGS21680 from human recombinant A2A receptor expressed in HEK293 cells", "assay_type": "cell-based", "details": "concentration not given here"}, "Rattus norvegicus [7]": {"organism": "Rattus norvegicus", "experiment": "Displacement of [3H]batrachotoxinin from sodium channel in rat cerebral cortex", "assay_type": "tissue-based", "details": "concentration not given here"}, "[8]": {"molecular_target": "D(1A) dopamine receptor (Homo sapiens) (UniProt P21728)", "sequence (P21728 whole entry)": "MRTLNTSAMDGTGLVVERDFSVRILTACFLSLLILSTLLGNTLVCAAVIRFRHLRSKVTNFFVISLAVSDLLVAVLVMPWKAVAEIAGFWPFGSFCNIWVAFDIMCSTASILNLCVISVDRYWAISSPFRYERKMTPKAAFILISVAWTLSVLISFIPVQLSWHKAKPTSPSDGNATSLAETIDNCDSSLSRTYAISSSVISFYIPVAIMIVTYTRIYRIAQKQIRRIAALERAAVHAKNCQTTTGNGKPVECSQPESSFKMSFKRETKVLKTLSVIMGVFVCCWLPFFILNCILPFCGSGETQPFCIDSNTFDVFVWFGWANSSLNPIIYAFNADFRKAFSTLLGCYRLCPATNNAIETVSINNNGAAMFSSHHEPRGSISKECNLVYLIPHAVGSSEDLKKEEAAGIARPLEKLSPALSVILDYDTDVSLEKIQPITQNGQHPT", "experiment": "Displacement of [3H]SCH 23390 from human recombinant dopamine D1 receptor expressed in CHO cells", "assay_type": "cell-based", "details": "concentration not given here"}, "[9]": {"molecular_target": "5-hydroxytryptamine receptor 3A (Homo sapiens) (UniProt P46098)", "experiment": "Displacement of [3H]BRL 43694 from human recombinant 5HT3 receptor expressed in CHO cells", "assay_type": "cell-based", "details": "concentration not given here"}, "[10]": {"molecular_target": "Melatonin receptor type 1A (Homo sapiens) (UniProt P48039)", "sequence (P48039 whole entry)": "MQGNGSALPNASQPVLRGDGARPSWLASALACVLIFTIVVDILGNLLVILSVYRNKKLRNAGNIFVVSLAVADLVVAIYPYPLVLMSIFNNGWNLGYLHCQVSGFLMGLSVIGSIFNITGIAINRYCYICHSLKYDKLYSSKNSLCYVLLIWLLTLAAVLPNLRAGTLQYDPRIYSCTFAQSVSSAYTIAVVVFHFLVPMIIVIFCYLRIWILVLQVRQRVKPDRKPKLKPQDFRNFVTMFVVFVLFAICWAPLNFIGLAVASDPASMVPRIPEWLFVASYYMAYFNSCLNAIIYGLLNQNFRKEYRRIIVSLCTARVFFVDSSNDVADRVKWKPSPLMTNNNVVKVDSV", "experiment": "Displacement of [125I]2-iodomelatonin from human recombinant MT1 receptor expressed in CHO cells", "assay_type": "cell-based", "details": "concentration not given here"}, "[11]": {"molecular_target": "Trace amine-associated receptor 1 (Rattus norvegicus, UniProt Q923Y9)", "sequence (Q923Y9 whole entry)": "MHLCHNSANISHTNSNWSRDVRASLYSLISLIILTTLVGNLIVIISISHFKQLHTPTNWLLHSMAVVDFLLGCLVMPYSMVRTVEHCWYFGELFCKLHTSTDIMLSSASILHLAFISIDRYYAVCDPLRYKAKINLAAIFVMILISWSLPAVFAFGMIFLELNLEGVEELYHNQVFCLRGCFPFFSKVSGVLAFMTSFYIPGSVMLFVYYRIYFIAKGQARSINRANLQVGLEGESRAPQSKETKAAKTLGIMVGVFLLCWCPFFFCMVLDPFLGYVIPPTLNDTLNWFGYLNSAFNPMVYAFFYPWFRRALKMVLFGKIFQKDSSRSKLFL", "experiment": "Inhibition of rat TAAR1", "summary_of_the_method": "(§2)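 In vitro cAMP functional assay with antagonism read as reversal of the response to the endogenous agonist beta-PEA. Efficacy was scaled so that 100% equals 0% minimum stimulation. Residual beta-PEA stimulation was taken at the highest test-compound concentration. Values are means of at least two independent experiments, with duplicates typically within a twofold margin.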"}, "[12]": {"molecular_target": "Trace amine-associated receptor 1 (Mus musculus) (UniProt Q923Y8)", "experiment": "Antagonist activity at mouse TAAR1 assessed as residual stimulation by in vitro cAMP functional assay relative to control", "set-up": "concentration or dose not given beside the values", "summary_of_the_method": "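Mouse TAAR1 in vitro cAMP functional assay using the endogenous agonist β-PEA. The read-out is the residual β-PEA stimulation remaining at the maximum test-compound concentration. Values are averages of at least two independent experiments.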"}, "[13]": {"molecular_target": "5-hydroxytryptamine receptor 2A (Homo sapiens) (UniProt P28223)", "sequence (P28223 whole entry)": "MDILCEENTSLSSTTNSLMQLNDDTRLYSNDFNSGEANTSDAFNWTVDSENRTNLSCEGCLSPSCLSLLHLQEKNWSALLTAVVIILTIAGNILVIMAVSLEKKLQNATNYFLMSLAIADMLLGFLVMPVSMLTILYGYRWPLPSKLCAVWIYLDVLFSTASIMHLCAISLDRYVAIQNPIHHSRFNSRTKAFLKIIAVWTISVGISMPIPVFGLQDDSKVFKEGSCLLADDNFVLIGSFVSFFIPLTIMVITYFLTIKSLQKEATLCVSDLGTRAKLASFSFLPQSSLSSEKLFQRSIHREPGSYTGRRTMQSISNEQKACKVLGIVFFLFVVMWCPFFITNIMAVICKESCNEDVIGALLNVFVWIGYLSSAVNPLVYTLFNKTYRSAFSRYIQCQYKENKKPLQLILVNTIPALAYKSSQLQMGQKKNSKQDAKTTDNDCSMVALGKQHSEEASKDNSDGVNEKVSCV", "experiment": "Displacement of [3H]Ketanserin from human recombinant 5HT2A receptor expressed in HEK293 cells", "assay_type": "cell-based", "details": "concentration not given here"}, "[14]": {"molecular_target": "Neuromedin-K receptor (Homo sapiens) (UniProt P29371)", "sequence (P29371 whole entry)": "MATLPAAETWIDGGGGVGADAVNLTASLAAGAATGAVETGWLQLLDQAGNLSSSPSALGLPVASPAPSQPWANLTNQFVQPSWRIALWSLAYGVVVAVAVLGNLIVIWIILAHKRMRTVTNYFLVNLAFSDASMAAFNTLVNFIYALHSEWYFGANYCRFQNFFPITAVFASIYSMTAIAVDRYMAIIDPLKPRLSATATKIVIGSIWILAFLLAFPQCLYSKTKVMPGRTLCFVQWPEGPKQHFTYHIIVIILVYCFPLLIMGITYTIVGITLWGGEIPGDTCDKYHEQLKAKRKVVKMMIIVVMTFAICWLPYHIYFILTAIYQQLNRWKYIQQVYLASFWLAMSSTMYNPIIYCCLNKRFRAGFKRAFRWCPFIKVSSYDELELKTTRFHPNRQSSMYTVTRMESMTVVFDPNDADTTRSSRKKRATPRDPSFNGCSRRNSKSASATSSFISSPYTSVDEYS", "experiment": "Displacement of [3H]SR 142801 from human recombinant NK3 receptor expressed in CHO cells", "assay_type": "cell-based", "details": "concentration not given here"}, "[15]": {"molecular_target": "Adenosine receptor A1 (Homo sapiens) (UniProt P30542)", "sequence (P30542 whole entry)": "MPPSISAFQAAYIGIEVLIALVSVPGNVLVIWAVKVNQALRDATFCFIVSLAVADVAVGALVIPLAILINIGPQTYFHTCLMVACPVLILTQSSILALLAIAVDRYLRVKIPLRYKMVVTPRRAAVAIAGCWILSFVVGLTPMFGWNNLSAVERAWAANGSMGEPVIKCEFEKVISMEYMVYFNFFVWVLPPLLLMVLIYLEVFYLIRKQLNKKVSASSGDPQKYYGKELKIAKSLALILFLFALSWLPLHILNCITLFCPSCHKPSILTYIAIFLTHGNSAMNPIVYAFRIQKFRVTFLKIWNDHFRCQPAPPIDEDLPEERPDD", "experiment": "Displacement of [3H]DPCPX from human recombinant A1 receptor expressed in CHO cells", "assay_type": "cell-based", "details": "concentration not given here"}, "[16]": {"molecular_target": "Neuropeptide Y receptor type 2 (Homo sapiens) (UniProt P49146)", "sequence (P49146 whole entry)": "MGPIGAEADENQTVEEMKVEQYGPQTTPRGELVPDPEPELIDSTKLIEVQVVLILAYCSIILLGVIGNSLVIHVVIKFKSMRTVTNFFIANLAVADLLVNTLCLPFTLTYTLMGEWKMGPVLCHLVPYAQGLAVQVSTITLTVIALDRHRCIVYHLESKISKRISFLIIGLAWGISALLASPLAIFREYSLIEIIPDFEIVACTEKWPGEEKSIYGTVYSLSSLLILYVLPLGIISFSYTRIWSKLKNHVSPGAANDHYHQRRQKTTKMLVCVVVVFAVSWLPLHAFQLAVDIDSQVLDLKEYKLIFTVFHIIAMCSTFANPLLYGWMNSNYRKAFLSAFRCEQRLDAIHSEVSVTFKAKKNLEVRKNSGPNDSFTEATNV", "experiment": "Displacement of [125I]peptide YY from human recombinant Y2 receptor expressed in KAN-TS cells", "assay_type": "cell-based", "details": "concentration not given here"}, "[17]": {"molecular_target": "C-X-C chemokine receptor type 2 (Homo sapiens) (UniProt P25025)", "experiment": "Displacement of [125I]IL-8 from human recombinant CXCR2 receptor expressed in HEK293 cells", "assay_type": "cell-based", "details": "concentration not given here"}, "[18]": {"molecular_target": "5-hydroxytryptamine receptor 1A (Homo sapiens) (UniProt P08908)", "sequence (P08908 whole entry)": "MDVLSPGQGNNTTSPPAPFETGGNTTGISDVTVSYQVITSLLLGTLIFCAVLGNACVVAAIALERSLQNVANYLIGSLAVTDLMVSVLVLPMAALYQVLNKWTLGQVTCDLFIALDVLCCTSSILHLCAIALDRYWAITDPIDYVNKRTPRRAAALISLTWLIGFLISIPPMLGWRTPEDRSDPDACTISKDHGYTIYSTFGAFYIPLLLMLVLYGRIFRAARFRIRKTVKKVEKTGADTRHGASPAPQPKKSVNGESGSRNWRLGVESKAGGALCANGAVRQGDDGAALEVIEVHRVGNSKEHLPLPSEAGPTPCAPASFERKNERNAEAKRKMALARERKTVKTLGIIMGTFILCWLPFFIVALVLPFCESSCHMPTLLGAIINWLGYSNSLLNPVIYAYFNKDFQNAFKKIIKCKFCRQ", "experiment": "Displacement of [3H]8-OH-DPAT from human recombinant 5HT1A receptor expressed in HEK293 cells", "assay_type": "cell-based", "details": "concentration not given here"}, "[19]": {"experiment": "Half life in mouse at 2.5 mg/kg, iv", "assay_type": "ADME, organism-based", "set-up": "dose 2.5 mg/kg, route intravenous", "details": "in vivo", "summary_of_the_method": "as §1"}, "Rattus norvegicus [20]": {"organism": "Rattus norvegicus", "experiment": "Inhibition of rat ca2+ channel verapamil site at 10 uM"}, "[21]": {"molecular_target": "Adrenergic receptor alpha-1 (Rattus norvegicus) (UniProt P15823+P23944+P43140)", "experiment": "Displacement of [3H]prazosine from alpha1 receptor in rat cerebral cortex", "assay_type": "tissue-based", "details": "concentration not given here"}, "Rattus norvegicus [22]": {"organism": "Rattus norvegicus", "experiment": "Inhibition of rat GABA chloride channel at 10 uM"}, "[23]": {"molecular_target": "T1, Trace amine-associated receptor 1 (Homo sapiens, UniProt Q96RJ0)", "T1 sequence (Q96RJ0 whole entry)": "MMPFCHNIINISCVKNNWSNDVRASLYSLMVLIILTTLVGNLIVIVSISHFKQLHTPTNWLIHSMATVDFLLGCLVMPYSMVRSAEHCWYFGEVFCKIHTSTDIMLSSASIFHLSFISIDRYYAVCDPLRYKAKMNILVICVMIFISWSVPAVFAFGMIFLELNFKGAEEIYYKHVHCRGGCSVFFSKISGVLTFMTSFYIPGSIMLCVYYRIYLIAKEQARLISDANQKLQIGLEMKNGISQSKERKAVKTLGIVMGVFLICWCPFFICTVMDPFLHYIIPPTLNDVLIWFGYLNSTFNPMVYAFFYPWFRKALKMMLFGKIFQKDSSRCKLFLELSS", "experiment": "Antagonist activity at human TAAR1 assessed as reversal of endogenous beta-PEA effect", "assay_type": "functional", "summary_of_the_method": "as §2"}, "[24]": {"molecular_target": "5-hydroxytryptamine receptor 1B (Rattus norvegicus) (UniProt P28564)", "experiment": "Displacement of [125I]CYP from 5HT1B receptor expressed in rat cerebral cortex", "assay_type": "tissue-based", "details": "concentration not given here"}, "[25]": {"molecular_target": "Melanocortin receptor 4 (Homo sapiens) (UniProt P32245)", "experiment": "Displacement of [125I]NDP-a-MSH from human recombinant MC4 receptor expressed in CHO cells", "assay_type": "cell-based", "details": "concentration not given here"}, "[26]": {"molecular_target": "Neurotensin receptor type 1 (Homo sapiens) (UniProt P30989)", "sequence (P30989 whole entry)": "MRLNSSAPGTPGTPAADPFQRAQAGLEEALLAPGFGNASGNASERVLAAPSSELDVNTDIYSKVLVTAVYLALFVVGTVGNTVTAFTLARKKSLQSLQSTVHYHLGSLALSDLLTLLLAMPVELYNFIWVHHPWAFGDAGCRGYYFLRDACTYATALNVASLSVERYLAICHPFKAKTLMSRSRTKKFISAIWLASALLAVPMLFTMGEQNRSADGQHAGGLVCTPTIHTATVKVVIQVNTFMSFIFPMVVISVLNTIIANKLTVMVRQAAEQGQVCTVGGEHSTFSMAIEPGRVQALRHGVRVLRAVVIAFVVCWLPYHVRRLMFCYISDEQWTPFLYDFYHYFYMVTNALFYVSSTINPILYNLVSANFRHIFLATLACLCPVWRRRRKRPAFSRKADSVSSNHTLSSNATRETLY", "experiment": "Displacement of [125I]Tyr3-neurotensin from human recombinant NT1 receptor expressed in H recombinant CHO cells", "assay_type": "cell-based", "details": "concentration not given here"}, "[27]": {"experiment": "Cmax in mouse at 5 mg/kg, ip", "assay_type": "ADME, organism-based", "set-up": "dose 5 mg/kg, route intraperitoneal", "details": "in vivo", "summary_of_the_method": "as §1"}, "[28]": {"molecular_target": "Beta-2 adrenergic receptor (Homo sapiens) (UniProt P07550)", "sequence (P07550 whole entry, looked up)": "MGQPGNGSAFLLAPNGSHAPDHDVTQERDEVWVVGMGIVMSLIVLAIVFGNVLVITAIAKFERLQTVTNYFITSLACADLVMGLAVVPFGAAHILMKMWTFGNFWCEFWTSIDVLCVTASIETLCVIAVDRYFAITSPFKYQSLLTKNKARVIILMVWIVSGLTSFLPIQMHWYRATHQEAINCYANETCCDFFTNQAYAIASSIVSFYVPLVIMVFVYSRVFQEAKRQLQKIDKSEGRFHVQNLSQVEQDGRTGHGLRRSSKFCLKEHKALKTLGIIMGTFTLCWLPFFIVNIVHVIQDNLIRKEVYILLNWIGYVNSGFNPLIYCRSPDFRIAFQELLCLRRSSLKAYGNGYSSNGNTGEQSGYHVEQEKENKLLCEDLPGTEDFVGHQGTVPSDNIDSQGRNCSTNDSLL", "experiment": "Displacement of [3H](-)CGP 12177 from human recombinant beta2 receptor expressed in CHO cells", "assay_type": "cell-based", "details": "concentration not given here"}, "[29]": {"molecular_target": "Trace amine-associated receptor 1 (Mus musculus, UniProt Q923Y8)", "experiment": "Antagonist activity at mouse TAAR1 assessed as reversal of endogenous beta-PEA effect", "assay_type": "functional", "summary_of_the_method": "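Mouse TAAR1 antagonist dose–response run as an in vitro cAMP functional assay. Efficacy is the reversal of the effect of the endogenous agonist β-PEA, with 100% efficacy defined as 0% min% stim. Values are averages of at least two independent experiments.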"}, "[30]": {"molecular_target": "monoamine oxidase-A (MAO-A) (Rattus norvegicus, UniProt P21396)", "experiment": "Inhibition of rat monoamine oxidase-A at 10 uM"}, "Homo sapiens": {"organism": "Homo sapiens", "experiment": "Inhibition of human vasoactive intestinal peptide receptor VPAC1 at 10 uM"}, "[31]": {"molecular_target": "Neuropeptide Y receptor type 1 (Homo sapiens) (UniProt P25929)", "sequence (P25929 whole entry)": "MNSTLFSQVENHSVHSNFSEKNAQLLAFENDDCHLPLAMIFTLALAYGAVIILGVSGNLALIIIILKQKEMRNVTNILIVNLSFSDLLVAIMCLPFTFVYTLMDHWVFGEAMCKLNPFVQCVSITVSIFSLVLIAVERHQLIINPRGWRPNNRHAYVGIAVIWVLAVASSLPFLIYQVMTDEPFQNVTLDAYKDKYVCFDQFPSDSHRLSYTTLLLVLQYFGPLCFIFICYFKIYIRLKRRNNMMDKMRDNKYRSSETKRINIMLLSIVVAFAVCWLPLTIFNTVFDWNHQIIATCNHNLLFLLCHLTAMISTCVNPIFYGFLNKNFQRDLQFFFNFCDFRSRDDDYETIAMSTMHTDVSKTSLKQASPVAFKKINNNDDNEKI", "experiment": "Displacement of [125I]peptide YY from human recombinant Y1 receptor expressed in […] cell", "details": "concentration not given here"}},
  "data": [
    {"smiles": "CCOc1cccc(NC(=O)c2ccc(N3CCCC3)c(C(F)(F)F)c2)c1", "values": [
      {"measurement": "inhibition", "setting": "[1]", "result": 7, "unit": "%"},
      {"measurement": "inhibition", "setting": "[2]", "result": 15, "unit": "%"},
      {"measurement": "inhibition", "setting": "[3]", "result": 5, "unit": "%"},
      {"measurement": "Kp", "setting": "[4]", "result": 0.5},
      {"measurement": "bioavailability", "setting": "[5]", "result": 74, "unit": "%"},
      {"measurement": "inhibition", "setting": "[6]", "result": 13, "unit": "%"},
      {"measurement": "inhibition", "setting": "Rattus norvegicus [7]", "result": 88, "unit": "%"},
      {"measurement": "inhibition", "setting": "[8]", "result": 25, "unit": "%"},
      {"measurement": "inhibition", "setting": "[9]", "result": 9, "unit": "%"},
      {"measurement": "inhibition", "setting": "[10]", "result": 54, "unit": "%"},
      {"measurement": "Ki", "setting": "[11]", "result": 942, "unit": "nM"},
      {"measurement": "Activity", "setting": "[12]", "result": -12, "unit": "%"},
      {"measurement": "inhibition", "setting": "[13]", "result": 21, "unit": "%"},
      {"measurement": "inhibition", "setting": "[14]", "result": 22, "unit": "%"},
      {"measurement": "inhibition", "setting": "[15]", "result": 50, "unit": "%"},
      {"measurement": "inhibition", "setting": "[16]", "result": 6, "unit": "%"},
      {"measurement": "inhibition", "setting": "[17]", "result": 2, "unit": "%"},
      {"measurement": "inhibition", "setting": "[18]", "result": 4, "unit": "%"},
      {"measurement": "half-life", "setting": "[19]", "result": 1.9, "unit": "h"},
      {"measurement": "inhibition", "setting": "Rattus norvegicus [20]", "result": 16, "unit": "%"},
      {"measurement": "inhibition", "setting": "[21]", "result": 8, "unit": "%"},
      {"measurement": "inhibition", "setting": "Rattus norvegicus [22]", "result": 63, "unit": "%"},
      {"measurement": "IC50", "setting": "[23]", "result": 7490, "unit": "nM"},
      {"measurement": "inhibition", "setting": "[24]", "result": 53, "unit": "%"},
      {"measurement": "inhibition", "setting": "[25]", "result": -2, "unit": "%"},
      {"measurement": "inhibition", "setting": "[26]", "result": -5, "unit": "%"},
      {"measurement": "Cmax", "setting": "[27]", "result": 590, "unit": "ng/mL"},
      {"measurement": "inhibition", "setting": "[28]", "result": 6, "unit": "%"},
      {"measurement": "IC50", "setting": "[29]", "result": 28, "unit": "nM"},
      {"measurement": "inhibition at 10 µM", "setting": "[30]", "result": 61, "unit": "%"},
      {"measurement": "inhibition", "setting": "Homo sapiens", "result": 13, "unit": "%"},
      {"measurement": "inhibition", "setting": "[31]", "result": 4, "unit": "%"}
    ]}
  ]
}
